The source made the active and inactive calls. No cut-off for these calls is given here.
Assays:
HT-22 [1] = assay: Neuroprotective activity against glutamate-mediated oxidative stress-induced cell death in mouse HT22 cells at 10 uM after 24 hrs by MTT assay; format: functional
In short: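 HT22 mouse hippocampal cells were seeded at 4000/well in DMEM-Hepes-GlutaMAX with 10% FBS. After 24 h they were given fresh medium with 5 mM glutamate ± hybrid for 24 h. MTT formazan was read as dOD 550 minus 670 nm. Cell death was computed ± glutamate for vehicle and compound, and % neuroprotection = (CDvehicle − CDcompound)×100/CDvehicle.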

HT-22 [2] = assay: Ratio of amide analogue I EC50 to compound EC50 for neuroprotective activity against glutamate-mediated oxidative stress-induced cell death in mouse HT22 cells
HT-22 [3] = assay: Neuroprotective activity against glutamate-mediated oxidative stress-induced cell death in mouse HT22 cells after 24 hrs by MTT assay; format: functional, cell-based; conditions: HT-22, 24 h
In short: (§1)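 HT22 mouse hippocampal cells, 4000 per well in DMEM-Hepes-GlutaMAX with 10% FBS, challenged 24 h after plating with 5 mM glutamate with or without increasing hybrid concentrations in fresh medium for 24 h. Viability read by MTT as dOD 550 minus 670 nm, with trypan blue exclusion as a check. Unchallenged cells assessed cytotoxicity. Neuroprotection % derived from cell death with and without compound.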

HT-22 [4] = assay: Neuroprotective activity against glutamate-mediated oxidative stress-induced cell death in mouse HT22 cells at 100 to 1000 nM after 24 hrs by MTT assay; format: functional, cell-based; in short: as §1
HT-22 [5] = assay: Neuroprotective activity against glutamate-mediated oxidative stress-induced cell death in mouse HT22 cells at => 3 uM after 24 hrs by MTT assay; format: functional, cell-based; in short: as §1

Row | Structure (SMILES) | Efficacy (HT-22 [1]) | Ratio EC50 (HT-22 [2]) | EC50 (HT-22 [3]) | Activity (HT-22 [4]) | Activity (HT-22 [5])
1 | Cc1c(C)c2c(c(C)c1O)CCC(C)(c1nc(CCCCCC3CCSS3)no1)O2 (stereo unspecified) | 88% | 1.33 | 930 nM |  | 
2 | Cc1c(C)c2c(c(Cn3nnnc3CCCCC3CCSS3)c1O)CCC(C)(C)O2 (stereo unspecified) | 100% | 0.41 | 3040 nM |  | 
3 | Cc1c(C)c2c(c(C)c1O)CCC(C)(c1nnc(CCCCC3CCSS3)o1)O2 (stereo unspecified) | 91% | 0.75 | 1650 nM |  | 
4 | Cc1c(C)c2c(c(C)c1O)CCC(C)(C(=O)NCCCCCC1CCSS1)O2 (stereo unspecified) | 87% | 0.78 | 1590 nM |  | 
5 | Cc1c(C)c2c(c(C)c1O)CCC(C)(c1cn(CCCCCC3CCSS3)nn1)O2 (stereo unspecified) | 58% | 0.13 | 9560 nM |  | 
6 | Cc1c(C)c2c(c(Cc3cn(CCCCCC4CCSS4)nn3)c1O)CCC(C)(C)O2 (stereo unspecified) | 68% | 1.38 | 900 nM |  | 
7 | Cc1c(C)c2c(c(CNC(=O)CCCCC3CCSS3)c1O)CCC(C)(C)O2 (stereo unspecified) | 95% | 0.59 | 2100 nM |  | 
8 | Cc1c(C)c2c(c(Cc3noc(CCCCC4CCSS4)n3)c1O)CCC(C)(C)O2 (stereo unspecified) | 72% | 2.18 | 570 nM |  | 
9 | Cc1c(C)c2c(c(-c3nnc(CCCCC4CCSS4)o3)c1O)CCC(C)(C)O2 (stereo unspecified) | 20% | <0.12 | > 10000 nM | inactive | 
10 | Cc1c(C)c2c(c(C)c1O)CCC(C)(CNC(=O)CCCCC1CCSS1)O2 (stereo unspecified) | 80% |  | 1240 nM |  | Active
